A selection: hits, their analogues and other compounds. The true share with any hit is near 2.4%.
EBV gp42 block – Epstein-Barr virus gp42 inhibitors, primary screen, biochemical, uHTS, fluorescence polarization. AID 1085, 2008. Glycoprotein 42 (Epstein-Barr virus (strain AG876)), Q1HVG2. 220,000 compounds, 0.42% hits. inhibition, % (tested at 21.74 µM). Fluorescence polarization binding assay, mP read-out; in the data active = inhibition above about 50%
MEX-5 binding – MEX-5 zinc finger RNA-binding disruptors – biochemical, C. elegans, fluorescence polarization, MLPCN library, primary screen; Zinc finger protein mex-5 (Caenorhabditis elegans), Q9XUB2; activity score (negative = inhibition of binding), % at 10 µM; 300,000 compounds, 0.38% hits; MEX-5/FITC-TCR2 RNA binding; hits give low values;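 active = inhibition past about -25% in most replicates, and total fluorescence under double the plate's negative control median, limit read from the data; inconclusive = replicates evenly split on the limit, or fluorescence at least double controls; inactive = too little inhibition in most replicates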;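 note: 0% = DMSO and -100% = 5 µM competing unlabeled TCR2 RNA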
Runt-CBFb FRET – inhibitors of RUNX1 Runt–CBFb binding, primary screen, biochemical, FRET, Cerulean-Runt, Venus-CBFb, uHTS | Runt-related transcription factor 1 (Homo sapiens) + Core-binding factor subunit beta … | Cerulean-Runt/Venus-CBFb FRET ratio 530/480, 1 h | inhibition, % at 20 µM | 220,000 compounds, 0.46% hits;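 active = inhibition over about 50% at 20 µM in the single-dose screen, limit read from the data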;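 note: 0% = DMSO wells and 100% = excess unlabeled CBFb competitor control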
Target sequence (Q01196 whole entry, looked up): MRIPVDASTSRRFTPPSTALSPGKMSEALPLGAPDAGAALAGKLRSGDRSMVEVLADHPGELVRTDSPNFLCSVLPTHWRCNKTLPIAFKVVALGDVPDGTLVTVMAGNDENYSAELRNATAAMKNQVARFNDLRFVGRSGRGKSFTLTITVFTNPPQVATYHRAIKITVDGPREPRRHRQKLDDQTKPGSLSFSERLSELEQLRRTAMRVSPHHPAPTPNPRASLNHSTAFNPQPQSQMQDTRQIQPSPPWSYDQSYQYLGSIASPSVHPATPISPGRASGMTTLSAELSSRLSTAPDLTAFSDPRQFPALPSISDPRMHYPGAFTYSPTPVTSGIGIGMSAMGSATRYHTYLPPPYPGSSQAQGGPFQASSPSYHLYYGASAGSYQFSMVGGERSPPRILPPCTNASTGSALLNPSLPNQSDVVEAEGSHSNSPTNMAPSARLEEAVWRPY
Target sequence (Q13951 whole entry, looked up): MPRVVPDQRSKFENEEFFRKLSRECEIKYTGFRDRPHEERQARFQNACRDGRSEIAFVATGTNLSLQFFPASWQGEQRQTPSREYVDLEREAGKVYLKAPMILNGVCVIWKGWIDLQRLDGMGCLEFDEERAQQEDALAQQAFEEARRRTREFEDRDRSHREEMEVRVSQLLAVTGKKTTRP
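Measured by: fluorescence energy transfer, 422 nm excitation, 530/480 nm emission; Assay system: Cerulean-Runt domain; Medium: Tris pH 7.5 buffer with BSA; Measure: loss of energy transfer signal; Controls: 5 µM unlabeled CBFb as full-inhibition high control; Incubation: protein complex preformed 1 h, compound exposure 1 h, room temperature, dark.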
LANA-H2B inh – blockers of LANA interaction with H2A/H2B – biochemical, FP readout, HTS, primary screen; inhibition, % (concentration not given with the values); 320,000 compounds, 0.6% hits; cell-free LANA-H2A/H2B peptide, fluorescence polarization; in the data active = inhibition mostly above about 10%, no sharp cut-off; inactive = mostly below about 6.7%
RanGTP-Imp inh – inhibitors of RanGTP-importin-beta interaction, primary screen, biochemical, FRET, CFP-Ran, YFP-importin-beta, homogeneous; Ran GTPase (GTP-bound) - importin-beta complex; cell-free CFP-Ran/YFP-importin-beta FRET ratio; inhibition, % (concentration not given with the values); 300,000 compounds, 1.1% hits;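 active = more than half of the replicate wells show a fall in the fluorescence ratio signal beyond about 16%, limit read from the data, passing the limit was not always enough; inconclusive = exactly half of the replicate wells pass the set limit; inactive = fewer than half of replicates pass the limit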;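 note: 0% = DMSO wells and 100% = Ran loaded with GDP instead of GTP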
Runt-SMMHC FRET – inhibitors of RUNX1 Runt–CBFb-SMMHC binding, primary screen, biochemical, FRET, Cerulean-Runt, Venus-CBFb-SMMHC, uHTS | inhibition, % at 20 µM | AID 1434, 2008 | 220,000 compounds, 0.74% hits | Cerulean-Runt/Venus-CBFb-SMMHC FRET ratio 530/480, 1 h;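 active = mean inhibition across duplicate retests at 20 µM reaching about 50%, limit read from the data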;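 note: 0% = DMSO wells and 100% = wells with excess untagged CBFb-SMMHC; inhibitors lower the FRET ratio by blocking Runt binding to CBFb-SMMHC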
* marks the source's active call; other numbers are inactive results; i = inactive; ? = inconclusive; nt = no result shown; + = active, no number.

SMILES | EBV gp42 block | MEX-5 binding | Runt-CBFb FRET | LANA-H2B inh | RanGTP-Imp inh | Runt-SMMHC FRET
CC(C)(Oc1ccc(Cl)cc1)C(=O)Nc1ccc(S(=O)(=O)Nc2ncccn2)cc1 | nt | 4 | nt | 4 | 1 | nt
CC(=O)c1ccc(NC(=O)N2C3CCC2CC(O)(c2cccnc2)C3)cc1 (stereo not drawn) | -5 | 1 | 0 | 124* | 4 | -5
N#Cc1cc2cc3c(cc2nc1N1CCCCC1)OCCO3 | 10 | -2 | 34 | 1 | 59* | 107*
CCN(CC)c1ccc2cc(C(=O)NCc3ccc(F)cc3)c(=N)oc2c1 | nt | -1 | nt | -11 | 99* | nt
CCc1ccc(OCC(=O)N2CCN(c3ccccn3)CC2)c(Br)c1 | nt | 3 | nt | 1 | 0 | nt
CCN(c1ccccc1)S(=O)(=O)c1ccc(Cl)c(NC(=O)c2ccc(=O)[nH]n2)c1 | nt | nt | nt | 1 | nt | nt
CCn1nc(NC(=O)c2cccnc2)c2cc3cccc(C)c3nc21 | -13 | 0 | 11 | -7 | -18 | -22
CC(C(=O)N(C)c1ccccc1)N1CCN(C(=O)c2ccccc2)CC1 (stereo not drawn) | nt | -1 | nt | 4 | -1 | nt
CCOc1ccc(NC(=O)c2cc3c(C)nc4ccccc4c3o2)cc1 | 55* | -4 | 1 | 7 | 0 | 6
CN1CCc2c(sc(NC(=O)c3ccc(S(=O)(=O)N4CCc5ccccc54)cc3)c2C(N)=O)C1 | -96 | -13 | 7 | -2 | 3 | 14
Cc1ccc(S(=O)(=O)/N=c2\ccc(Cl)cn2C(F)F)cc1 | -21 | -3 | -1 | 17* | -2 | 0
CN(N)C(=S)Nc1ccc(F)cc1 | -8 | 1 | 1 | 7 | 3 | 2
N=c1oc2ccc(Br)cc2cc1C(=O)NCc1ccc(F)cc1 | nt | -1 | nt | 1 | 2 | nt
CC(=O)Nc1ccc(S(=O)(=O)Nc2ccccn2)cc1 | -9 | 1 | 2 | 1 | -4 | 2
N#CC1=C(N)Oc2cc(O)c(C=Nc3ccccc3)cc2C1c1ccccc1 (stereo not drawn) | -24 | -2 | 27 | -6 | ? | 34
Cc1ccc(C)c(NC(=O)C(Sc2nnc(-c3cccs3)o2)c2ccccc2)c1 (stereo not drawn) | -2 | nt | 2 | 4 | nt | 3
Cc1cc(C)c2c(N)c(C(=O)C(C)(C)C)sc2n1 | -8 | 2 | 93* | 1 | 1 | 92*
O=S(=O)(c1ccc(N2CCC(c3ccc(Cl)cc3)=N2)cc1)N(CCO)CCO | -13 | -4 | 48 | 3 | ? | 108*
Cc1ccc(NC(=O)CN2C(=O)S/C(=C/c3ccc(O)c([N+](=O)[O-])c3)C2=O)cc1C | 65* | nt | -11 | nt | nt | -22
Oc1ccccc1C=NC1=NN(c2cccc(C(F)(F)F)c2)CC1 | 113* | 1 | 1 | 0 | 0 | 0
COc1cc(C(c2c(C)[nH][nH]c2=O)c2c(C)[nH][nH]c2=O)cc([N+](=O)[O-])c1O | 2 | -81* | -1 | -1 | ? | -8
O=P(OC1CCCCC1)(OC1CCCCC1)C(Nc1ccccc1)c1cccnc1 (stereo not drawn) | 4 | 1 | -4 | -2 | 0 | -5
CC(C)c1cc2c(c(O)c1O)[C@@]13CCCC(C)(C)C1CC2OC3=O (stereo partly drawn) | nt | -2 | nt | 3 | 4 | nt
O=c1c2ccccc2n(CC(O)CN2CCOCC2)c2ccccc12 (stereo not drawn) | nt | 1 | nt | -2 | 79* | nt
Cc1c(C(=O)Nc2ccccc2)cn2c(nc3ccccc32)c1C#N | -22 | -1 | -19 | 5 | 8 | -32
SMILES | EBV gp42 block | MEX-5 binding | Runt-CBFb FRET | LANA-H2B inh | RanGTP-Imp inh | Runt-SMMHC FRET
COCCCNc1nc2nonc2nc1N1CCN(C2CCCC2)CC1 | -8 | 1 | -2 | 0 | 0 | -1
CCOC(=O)/C(C#N)=C\c1cc(C)n(-c2ccccc2)c1C | -7 | -5 | -1 | 11 | ? | 1
CCCC(=O)Nc1cc(C(=O)O)ccc1S(=O)(=O)c1ccc(Cl)cc1 | -9 | 1 | 0 | 4 | 0 | 4
NCCS(=O)(=O)O | nt | 6 | nt | 1 | -4 | nt
O=C1CN(C(=O)COC(=O)c2cccc(Br)c2)c2ccccc2N1 | nt | nt | nt | 0 | nt | nt
CC1(C)CC(=O)C2=C(C1)NC(=O)NC2c1ccccc1 (stereo not drawn) | 2 | 0 | 4 | 1 | -2 | 12
Cc1nc(S(=O)(=O)c2ccc(Cl)cc2)c(N(C)C)o1 | nt | 3 | nt | -2 | 1 | nt
CCOC(=O)/C(C#N)=C\c1ccc(N2CCN(C/C=C/c3ccccc3)CC2)cc1 | 131* | ? | -118 | 0 | 91* | -65
Cc1ccc(OCC(=O)c2cc(C)n(Cc3cccs3)c2C)c([N+](=O)[O-])n1 | -11 | 0 | 16 | -5 | 0 | 8
Cc1ccc(-n2sc3ccccc3c2=O)cc1 | -25 | 1 | -32 | -4 | -3 | 52*
CCN(CC)c1ccc(/C=N/NC(=O)c2cccc(S(=O)(=O)N3CCOCC3)c2)c(O)c1 | -34 | -1 | 20 | -4 | -1 | 92*
COc1cccc2c(=O)cc(C)n(CC(=O)Nc3ccc(C)c(C)c3)c12 | -7 | 0 | 0 | -3 | -4 | 2
COc1ccc(OC)c(NC(=O)CSc2nnnn2C2CCCC2)c1 | nt | 0 | nt | nt | -2 | nt
Cc1ccc2[nH]c(=O)c(C(c3nnnn3Cc3ccccc3)N3CCc4ccccc43)cc2c1 (stereo not drawn) | -26 | -2 | 11 | -1 | 20* | -1
CC1CCC(NC(=O)CCN2C(=O)C3C4C=CC(C4)C3C2=O)CC1 (stereo not drawn) | nt | 0 | nt | -2 | 4 | nt
CC[C@]12c3[nH]c4ccccc4c3CCN1C(=O)C(CC(=O)NC/C=C(\C)CCC=C(C)C)C[C@@H]2C(=O)N1CCN(C(=O)c2ccco2)CC1 (stereo partly drawn) | nt | nt | nt | + | nt | nt
CN1/C(=C\C=O)C(C)(C)c2ccccc21 | -7 | 4 | -1 | 0 | 0 | -2
Cc1cc(O)c(C=O)c2c1C(=O)Oc1c(CO)c(O)c3c(c1O2)C(O)OC3=O (stereo not drawn) | -1 | nt | 53* | -2 | nt | 40
